Reference: the EternaBench riboswitch data

System: MS2 coat protein
Assay: apparent Kd, MS2 coat protein; higher = weaker binding; RNA-MaP array; FMN 200 µM where present
Method in brief: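 Each design was made on Illumina sequencing-chip clusters by stalled E. coli RNA polymerase and titrated with SNAP-549-labelled MS2 coat protein from 0.7 or 1.5 nM, doubling to 3 µM, in the absence and then the presence of constant ligand. The buffer was 100 mM Tris-HCl pH 7.5, 80 mM KCl, 4 mM MgCl2, BSA, DTT, yeast tRNA and Tween-20. The apparent Kd is the median of filtered per-cluster fits of binding curves, with green signal normalised to red-channel RNA signal and control-cluster median Fmax.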

[1] = designed as: OFF switch for flavin mononucleotide, no ligand
[2] = ligand present: flavin mononucleotide, designed as: OFF switch for flavin mononucleotide
[3] = designed as: ON switch for flavin mononucleotide, no ligand
[4] = ligand present: flavin mononucleotide, designed as: ON switch for flavin mononucleotide

| Sequence | apparent Kd [1] [nM] | apparent Kd [2] [nM] | apparent Kd [3] [nM] | apparent Kd [4] [nM] |
| --- | --- | --- | --- | --- |
| ACGUGUCGUGUAGGAUAUGACACAGGAAACUGGUCAGAAGGACAUGAGGAUCACCCAUGUAAAAUGUUCAAGAAUGACGUAUGC | 58.6 | 105 | – | – |
| UUUAUUAACAAGAAGGCAUACAUGAGGAUCACCCAUGUUCUACAUGGAUAAUGAGGAUAUUGCUAAUACAUGAGGAUCACCCAU | 50.6 | 53 | – | – |
| CGCUCAAUAGAGAAGGAAAGAAUCAGAAGGCGUUACAUGAGGAUCACCCAUGUUUUGUAUAGUAACGAGGAUAUGAUAUGAGCG | 18.9 | 15.3 | – | – |
| AAUCAGCGGAACUUGACAUCCUUACAUGAGGAUCACCCAUGUCAGGAUAUAUGCUCUCGAGCUGCAUAGAAGGGACAUAGUGGG | 37.7 | 56 | – | – |
| UUAAUUAUACAAGGAUAUCUAUUGUUCUUUCGACUUACAUGAGGAUCACCCAUGUUAAUAUAUAUAGAGAAGGUGUAUUUUCAG | – | – | 43.3 | 25.4 |
| CAUUGCGAAGGAUAUACAUGAGGAUCACCCAUGUGUUUCCUCACGCACGGGAGUAGCGGUAGAAGGUCGCAGAA | 14.7 | 29.4 | – | – |
| CGUCGCUGUCGAGAGGAUAUGCGGUGGUGGACAUGAGGAUCACCCAUGUUAGCGAUAGCAUCACGGUAGAAGGCUCUUACGACUG | – | – | 21.4 | 20.6 |
| GCGUUCUUGUAGAAGGUACUUUCAACAUCUUAUAAACGCUAGACACAUGAGGAUCACCCAUGUUGUAAGGAUAUACAUGAACGC | – | – | 11.3 | 10.9 |
| UUAUUAUAUGUAGGAUAUGCAUAUUAUUAUUAUGCAGAAGGACAUGAGGAUCACCCAUGUAUAUUGUUAUUAUAUAUUAUAUAU | 25.5 | 37 | – | – |
| GGUCUGAUAUGAGGAUAUGCUCAGGAAUACUGAGCAGAAGGCAUGUGAAUACAUGAGGAUCACCCAUGUGAUCAAUACAGACCA | – | – | 140 | 26 |
| GGUACUCAAAGAGUACAAGGUCGAACAUGAGGAUCACCCAUGUAGGAUAUGCUAAGCAAGAAGUAGCAGAAGGACAUGUGCAGC | 17.7 | 59.5 | – | – |
| GGAGCUCACAUGAACAUGAGGAUCACCCAUGUAACUAGACAUGAGGAUAUGGAUCCUAAUUGGAUCCAGAAGGCAUGGAGCUCC | – | – | 161 | 27.9 |
| CCUAAGGAGACAGGAUAUAGCGUGGUGGCCGGGCUCCCACGGCGAGCGGCGCUAGAAGGGUCACUACAUGAGGAUCACCCAUGU | – | – | 11.2 | 11.6 |
| GGGCUCCCGCAGAAGGUGACAAAGUGUUCAUGUCAAGGAUAUGUGGUUCACAUGAGGAUCACCCAUGUAGGGCCCGUUAGGAAC | – | – | 97.3 | 23.9 |
| GGAUAGUGUCGUUAUCCGUAGCGAACAUGAGGAUCACCCAUGUAGGAUAUGUUAUUAAACUAAUAACAGAAGGGCGUGAGUCUC | 429 | 480 | – | – |
| GUGAGGUCAGGAUAUGCAUGGCGGGACUUGCGUCGUGGCGUGGAGAAGGGACAUGAGGAUCACCCAUGUGGAGC | 55.6 | 59.1 | – | – |
| GGUACCAUCACAGGAUAUGCUUUUCUUUGGGAAGCAGAAGGGUGUAACAUGAGGAUCACCCAUGUGGUACCAGGGCGUGAGCCC | – | – | 170 | 14.8 |
| GACUCGCGCACAGGAUAUCCACGGAGCGGACGUGGAGAAGGGUGACAUGAGGAUCACCCAUGUACGUGAGUCUAGAUCACUUCC | – | – | 67.2 | 25 |
| UUUAAACAUGAGGAUCACCCAUGUCGUUCAAAUCAAGGAUAUCAAGCGUGUGAGCACACUUGAGAAGGUGAAGCUC | – | – | 31 | 60.8 |
| AGGUGAAAUGUAGGAUAUGGAAAUAAAUUUUAACCAGAAGGACAUGAGGAUCACCCAUGUGAUAGAGAGUUAUUUAUAACUCCA | 13.9 | 95.9 | – | – |
| AAUAAACUCACAGGAUAUAGCAUAGGUCGCCUGAACUUACAGGCGACUAUGCUAGAAGGGUGACCACAUGAGGAUCACCCAUGU | – | – | 847 | 168 |

| Sequence | apparent Kd [1] [nM] | apparent Kd [2] [nM] | apparent Kd [3] [nM] | apparent Kd [4] [nM] |
| --- | --- | --- | --- | --- |
| UAGAUGGGAGGAUAUGCAUAGAUACAGAUUCGUGUAGUGCUACAUGAGGAUCACCCAUGUAGAAGGCCCGUCUU | 14.8 | 37.6 | – | – |
| GCUGCAUAGGCAGGAUAUGCAAACAUGAGAUGAAAAUACAUCUCAUGUACAUGAGGAUCACCCAUGUAGAAGGGCCUGUGCAGU | 14.9 | 15.5 | – | – |
| UUUUAGAGAGGAUAUACAUUUUUUUAUUUAUUUAUAAUAUUACAUGAGGAUCACCCAUGUAGAAGGCUCAUUUU | 28.8 | 22 | – | – |
| CCAGAAUAGAAGGAUAUCGUGCUAUAGAGCGGAUGAGAAGGUCUGACAUGAGGAUCACCCAUGUGCACUUCAUG | 103 | 320 | – | – |
| AAAAGCUCAGGAUAUACGGUCUGUUGUUGAGAAAUAAAAAAACAUGAGGAUCACCCAUGUAGAAGGGAGCGAAA | 79.5 | 160 | – | – |
| GUGAGGUCAGGAUAUGCAUGGCGGGACUUGCGUCGUGGCGUGGAGAAGGGACAUGAGGAUCACCCAUGUGGAGU | 87.6 | 49.5 | – | – |
| GCCAUCGUAUGAGGAUAUGGCACCGAAACGGUGCCAGAAGGCAUGUCAAUAGACAUGAGGAUCACCCAUGUCUUAUCGAUGGCA | – | – | 19.9 | 18.9 |
| CUUUAGUGAGGAUAUCAGUGGUAAUACAAUAGUAUUACUACUGAGAAGGCACAUGAGGAUCACCCAUGUUCCUC | 26.6 | 155 | – | – |
| ACCUCGUACACAGGAUAUGAUUACUUGCAGCCUGCGUUGACAUGAGGAUCACCCAUGUGGACUGAUCAGAAGGGUGAACGGAAG | – | – | – | 112 |
| AAAUUUAACGAAGGAUAUGCUGACAUGAGGAUCACCCAUGUGUGCUUUGUGUUGCUGAAACGGGAGCAGAAGGUCGUAUACAUA | 82.5 | 82.5 | – | – |
| UUCAGACAUGAGGAUCACCCAUGUGAGGAUAUGAUGCAGCAGUGGUCUACGCUGUGCAUCAGAAGGCACAUGUG | 140 | 32.7 | – | – |
| UCCCUGUGAGGAUAUCUCUUUGAGUGCGGCGAAUUCAGGUGGGAGAAGGCACAUGAGGAUCACCCAUGUAUUGC | 40.2 | 73 | – | – |
| GUUAGACAUGAGGAUCACCCAUGUGAGGAUAUGAUGCGAAUAAAGAAUGAAGUAAGCAUCAGAAGGCACAUAUG | 267 | 381 | – | – |
| AUCAGCUCAUCAGGAUAUACGUCACUGCGUCAGCAGUGUGGUAAGAUCACAUGAGGAUCACCCAUGUAGAAGGGACGAGCUGAU | 13.7 | 243 | – | – |
| ACAAAUGGAGGAUAUACAUGAGGAUCACCCAUGUUUAUCCUACAUAUGUGAUACUCAUGUAGAAGGCCAUUUGA | 13.1 | 12.6 | – | – |
| ACCAAUGGAGGAUAUACAUGAGGAUCACCCAUGUAUAACCUACAUAGGUGAAAAUUAUGUAGAAGGCCAUUGGA | 14.6 | 13.4 | – | – |
| UUAAAUCAUGUAGGAUAUGCAUGGCGAAGCUACGCAGAAGGACAUGAGGAUCACCCAUGUUAUAGCUACCGAGUAAGGUGGCAA | 92.6 | 227 | – | – |
| GUCCUCUCUGAGGAUAUUAUCCGGUCCGAUUGAUAAGAAGGCAGUACAUGAGGAUCACCCAUGUGGGUCGUCUG | 37.4 | 111 | – | – |
| UAUAUAUAGGCAGGAUAUACAUGAAUAUAUAUAAUAUAAUAUAAUGUAACAUGAGGAUCACCCAUGUAGAAGGGCCAAUAUAUA | 30.6 | 59.9 | – | – |
| CCUCCCUGAGGAUAUCCACCCUCAUACAUGAGGAUCACCCAUGUUCAACCCUGGGUUCCCGGAGAAGGCAGUUUUC | 97.2 | 102 | – | – |
| CAUUAUUAUCGAGGAUAUCCUAUUGAAAUUCUGGGAGAAGGCGGACUCAACAUGAGGAUCACCCAUGUGAGACGGAUGCUAGGG | 20.2 | 15.8 | – | – |
